One may read the MIC as the lowest concentration found to suppress growth. A lower MIC goes with a more susceptible organism. Broadly, the IC50 is the concentration at which inhibition is half-maximal. The low end stands for greater potency, the high end for weaker potency.

In brackets after ≈: the same amount, converted by molar mass.

This is an account of results in ChEMBL document CHEMBL1132655, “Discovery of novel disaccharide antibacterial agents using a combinatorial library approach” (J Med Chem, 1999).

Assay [1] concerns Staphylococcus epidermidis. In words: Compound was tested for the inhibition of cell wall biosynthesis and growth against Staphylococcus epidermidis (ATCC 12228) (sensitive strain). It counts as functional. In outline: (§1)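 MIC by broth dilution in brain heart infusion medium with 0.1% casamino acids. Log-phase cells diluted to about 5×10^5 CFU/mL and exposed to compound serially diluted in DMSO (5% final DMSO). OD600 read on a plate reader; MIC taken as the concentration giving >90% growth inhibition relative to untreated control, corrected for medium blank.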

Assay [2] has as its system Enterococcus faecalis. Kind of assay: Compound was tested for the inhibition of cell wall biosynthesis and growth against Enterococcus faecalis (ATCC 29212) (sensitive strain). It counts as functional. In outline: (§2)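 Broth microdilution MIC in brain heart infusion medium with 0.1% casamino acids. Log-phase cells were diluted to about 5×10^5 CFU/mL and exposed to compound serially diluted in DMSO (5% final DMSO). OD600 was read in microtiter plates. MIC (µg/mL) was called where [OD600 control − OD600 test]/[OD600 control − OD600 media] × 100 > 90%.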

Assay [3] has as its system Enterococcus faecium. In words: Compound was tested for the inhibition of cell wall biosynthesis and growth against Enterococcus faecium (ATCC49624) (sensitive strain). It counts as functional. In outline:
as §2

Assay [4] has as its system Staphylococcus aureus. In words: Compound was tested for the inhibition of cell wall biosynthesis and growth against Staphylococcus aureus (ATCC 43300) (Methicillin-resistant). It counts as functional. In outline:
as §2

Assay [5] can be described thus: The compound was tested for inhibitory activity against PGP30 bacterial cell wall biosynthesis. It counts as functional, Bacteria.
The subject of a further assay is Escherichia coli. Kind of assay: Compound was tested for the inhibition of cell wall biosynthesis and growth against Escherichia coli (BAS849) (super-sensitive permeability mutant of E. coli) (sensitive strain). It counts as functional. In outline:
as §1

The test system of assay [6] is Enterococcus faecium. In words: Compound was tested for the inhibition of cell wall biosynthesis and growth against Enterococcus faecium (CL4931) (Vancomycin-resistant). It counts as functional. In outline: as §2
Assay [7] concerns Enterococcus faecalis. In words: Compound was tested for the inhibition of cell wall biosynthesis and growth against Enterococcus faecalis (CL5244) (Vancomycin-resistant). It counts as functional. In outline:
as §2

In assay [8] the test system is Enterococcus faecium. In words: Compound was tested for the inhibition of cell wall biosynthesis and growth against Enterococcus faecium (ATCC51559) (Vancomycin-resistant). It counts as functional. In outline:
as §2

Assay [9] relates to Enterococcus faecalis. In words: Compound was tested for the inhibition of cell wall biosynthesis and growth against Enterococcus faecalis (CL4877) (Vancomycin-resistant). It counts as functional. In outline: as §2
The subject of assay [10] is Enterococcus faecalis. In words: Compound was tested for the inhibition of cell wall biosynthesis and growth against Enterococcus faecalis (ATCC51575) (Vancomycin-resistant). It counts as functional. In outline:
as §2

For assay [11], the system named is Staphylococcus aureus. In words: Compound was tested for the inhibition of cell wall biosynthesis and growth against Staphylococcus aureus (ATCC 29213) (sensitive strain). It counts as functional. In outline: as §2
For assay [12], the system named is Enterococcus faecium. In words: Compound was tested for the inhibition of cell wall biosynthesis and growth against Enterococcus faecium (ATCC49624) (sensitive strain).

Turning to `CCCCCCCCCCCCOP(=O)(O)OC1OC(C(N)=O)C(OC)C(NC(=O)Nc2ccc(Cl)c(C(F)(F)F)c2)C1OC1OC(CO)C(O)C(O)C1NC(=O)c1cccc(C(F)(F)F)c1` (stereo unspecified), the MIC in assay [1] came to 6.25 mg/L (≈ 6.19 µM); in the assay on Enterococcus faecalis [2] it was 6.25 mg/L (≈ 6.19 µM); in the assay with Enterococcus faecium [3], 6.25 mg/L (≈ 6.19 µM); against Staphylococcus aureus [4] it was 6.25 mg/L (≈ 6.19 µM); in the assay with Escherichia coli, 12.5 mg/L (≈ 12.4 µM); against Enterococcus faecium [6], 6.25 mg/L (≈ 6.19 µM). Besides, the MIC turned out to be 6.25 mg/L (≈ 6.19 µM) with Enterococcus faecalis [7]; 6.25 mg/L (≈ 6.19 µM) against Enterococcus faecium [8]; 3.12 mg/L (≈ 3.09 µM) in the assay on Enterococcus faecalis [9]; 6.25 mg/L (≈ 6.19 µM) in the assay on Enterococcus faecalis [10]; 6.25 mg/L (≈ 6.19 µM) against Staphylococcus aureus [11]. Further, in assay [5], the IC50 turned out to be 8.2 mg/L (≈ 8.12 µM).

Turning to `CCCCCCCCCCCCCCC(OP(=O)(O)OC1OC(C(N)=O)C(OC)C(NC(=O)Nc2ccc(Cl)c(C(F)(F)F)c2)C1OC1OC(CO)C(O)C(O)C1NC(=O)c1cccc(C(F)(F)F)c1)C(=O)O` (stereo unspecified), the MIC in assay [1] is 6.25 mg/L (≈ 5.71 µM); with Enterococcus faecalis [2], 3.12 mg/L (≈ 2.85 µM); against Enterococcus faecium [3], 3.12 mg/L (≈ 2.85 µM); with Staphylococcus aureus [4], 3.12 mg/L (≈ 2.85 µM); against Escherichia coli, greater than 25 mg/L; in the assay with Enterococcus faecium [6], 6.25 mg/L (≈ 5.71 µM). In addition, the MIC against Enterococcus faecalis [7] worked out at 6.25 mg/L (≈ 5.71 µM); against Enterococcus faecium [8], 3.12 mg/L (≈ 2.85 µM); in the assay on Enterococcus faecalis [9], 3.12 mg/L (≈ 2.85 µM); in the assay with Enterococcus faecalis [10], 6.25 mg/L (≈ 5.71 µM); in the assay with Staphylococcus aureus [11] it was 6.25 mg/L (≈ 5.71 µM). The same compound showed an IC50 in [5] of 9.2 mg/L (≈ 8.4 µM).

Regarding `CCCCCCCCCCCCO[C@H](COP(=O)(O)OC1OC(C(N)=O)C(O)C(NC(=O)Nc2ccc(OC(F)(F)F)cc2)C1OC1OC(CO)C(O)C(O)C1NC(=O)c1cccc(C(F)(F)F)c1)C(=O)O` (stereo partly specified), the MIC is 6.25 mg/L (≈ 5.87 µM) in [1]; 6.25 mg/L (≈ 5.87 µM) against Enterococcus faecalis [2]; 6.25 mg/L (≈ 5.87 µM) in the assay with Enterococcus faecium [3]; 6.25 mg/L (≈ 5.87 µM) against Staphylococcus aureus [4]; greater than 25 mg/L against Escherichia coli; 6.25 mg/L (≈ 5.87 µM) with Enterococcus faecium [6]. The minimum inhibitory concentration (MIC) in the assay on Enterococcus faecalis [7] came out at 6.25 mg/L (≈ 5.87 µM); in the assay on Enterococcus faecium [8], 12.5 mg/L (≈ 11.7 µM); with Enterococcus faecalis [9], 6.25 mg/L (≈ 5.87 µM); in the assay with Enterococcus faecalis [10], 25 mg/L (≈ 23.5 µM); in the assay with Staphylococcus aureus [11], 6.25 mg/L (≈ 5.87 µM). The same compound gave an IC50 in assay [5] of 9.2 mg/L (≈ 8.64 µM).

For `CCCCCCCCCCCCO[C@H](COP(=O)(O)OC1OC(C(N)=O)C(O)C(NC(=O)Nc2ccc(Cl)c(C(F)(F)F)c2)C1OC1OC(CO)C(O)C(O)C1NC(=O)c1cccc(C(F)(F)F)c1)C(=O)O` (stereo partly specified), the MIC came to 12.5 mg/L (≈ 11.5 µM) in assay [1]; 3.12 mg/L (≈ 2.88 µM) against Enterococcus faecalis [2]; 6.25 mg/L (≈ 5.77 µM) in the assay with Enterococcus faecium [3]; 12.5 mg/L (≈ 11.5 µM) against Staphylococcus aureus [4]; 12.5 mg/L (≈ 11.5 µM) against Escherichia coli; 6.25 mg/L (≈ 5.77 µM) in the assay on Enterococcus faecium [6]. The MIC against Enterococcus faecalis [7] was 3.13 mg/L (≈ 2.89 µM); in the assay with Enterococcus faecium [8], 6.25 mg/L (≈ 5.77 µM); with Enterococcus faecalis [9], 3.13 mg/L (≈ 2.89 µM); against Enterococcus faecalis [10] it was 12.5 mg/L (≈ 11.5 µM); in the assay on Staphylococcus aureus [11] it was 12.5 mg/L (≈ 11.5 µM). This compound also registered an IC50 in assay [5] of 10.6 mg/L (≈ 9.78 µM).

As to `CCCCCCCCCCCCOP(=O)(O)OC1OC(C(N)=O)C(O)C(NC(=O)Nc2ccc(Cl)c(C(F)(F)F)c2)C1OC1OC(CO)C(O)C(O)C1NC(=O)c1cccc(C(F)(F)F)c1` (stereo unspecified), the MIC stood at 12.5 mg/L (≈ 12.6 µM) in [1]; 3.12 mg/L (≈ 3.13 µM) against Enterococcus faecalis [2]; 12.5 mg/L (≈ 12.6 µM) in the assay with Enterococcus faecium [3]; 6.25 mg/L (≈ 6.28 µM) with Staphylococcus aureus [4]; 12.5 mg/L (≈ 12.6 µM) in the assay on Escherichia coli; 3.13 mg/L (≈ 3.14 µM) against Enterococcus faecium [6]. In addition, the MIC in the assay with Enterococcus faecalis [7] worked out at 3.13 mg/L (≈ 3.14 µM); in the assay with Enterococcus faecium [8] it was 12.5 mg/L (≈ 12.6 µM); in the assay on Enterococcus faecalis [9], 3.13 mg/L (≈ 3.14 µM); in the assay on Enterococcus faecalis [10], 12.5 mg/L (≈ 12.6 µM); against Staphylococcus aureus [11], 6.25 mg/L (≈ 6.28 µM). Further, the IC50 in assay [5] was 15.4 mg/L (≈ 15.5 µM).

`CCCCCCCCCCCCO[C@H](COP(=O)(O)OC1OC(C(N)=O)C(OC)C(NC(=O)Nc2ccc(Cl)c(C(F)(F)F)c2)C1OC1OC(CO)C(O)C(O)C1NC(=O)c1ccccc1)C(=O)O` (stereo partly specified): the MIC is 12.5 mg/L (≈ 12.1 µM) in [1]; 12.5 mg/L (≈ 12.1 µM) in the assay with Enterococcus faecalis [2]; 25 mg/L (≈ 24.3 µM) against Staphylococcus aureus [4]; 12.5 mg/L (≈ 12.1 µM) against Enterococcus faecium [12]; 25 mg/L (≈ 24.3 µM) in the assay with Escherichia coli; 25 mg/L (≈ 24.3 µM) against Enterococcus faecium [6]. For the same compound, the minimal inhibitory concentration (MIC) with Enterococcus faecalis [7] is 12.5 mg/L (≈ 12.1 µM); against Enterococcus faecium [8], 12.5 mg/L (≈ 12.1 µM); with Enterococcus faecalis [9], 6.25 mg/L (≈ 6.07 µM); in the assay with Enterococcus faecalis [10] it was 25 mg/L (≈ 24.3 µM); in the assay with Staphylococcus aureus [11] it was 12.5 mg/L (≈ 12.1 µM). The compound also gave a concentration for half-maximal inhibition (IC50) in assay [5] of 6.8 mg/L (≈ 6.61 µM).

Turning to `C=C(C/C=C(\C)CCC=C(C)C)CCC(C)(C)/C=C/CC/C(C)=C\CO[C@H](COP(=O)(O)O[C@H]1O[C@@H](C(N)=O)[C@@](C)(O)[C@H](OC(N)=O)[C@@H]1O[C@@H]1O[C@@H](CO[C@@H]2O[C@@H](CO)[C@@H](O)[C@H](O)[C@@H]2O)[C@@H](O[C@@H]2O[C@@H](C)[C@@H](O[C@@H]3O[C@@H](C(=O)NC4=C(O)CCC4=O)[C@H](O)[C@H](O)[C@@H]3O)[C@H](O)[C@@H]2NC(C)=O)[C@@H](O)[C@@H]1NC(C)=O)C(=O)O` [MOENOMYCIN], the MIC is 0.025 mg/L (≈ 0.0158 µM) in assay [1]; 0.078 mg/L (≈ 0.0493 µM) against Enterococcus faecalis [2]; greater than 200 mg/L in the assay with Enterococcus faecium [3]; 0.062 mg/L (≈ 0.0392 µM) in the assay on Staphylococcus aureus [4]; 0.025 mg/L (≈ 0.0158 µM) in the assay on Escherichia coli; 0.39 mg/L (≈ 0.246 µM) against Enterococcus faecium [6]. Also, the MIC came out at 0.062 mg/L (≈ 0.0392 µM) with Enterococcus faecalis [7]; 1.56 mg/L (≈ 0.986 µM) with Enterococcus faecium [8]; 0.062 mg/L (≈ 0.0392 µM) in the assay with Enterococcus faecalis [9]; 0.062 mg/L (≈ 0.0392 µM) against Enterococcus faecalis [10]; 0.05 mg/L (≈ 0.0316 µM) in the assay with Staphylococcus aureus [11]. This compound had an IC50 in assay [5] of 0.025 mg/L (≈ 0.0158 µM).

Consider `CN[C@H](CC(C)C)C(=O)N[C@H]1C(=O)N[C@@H](CC(N)=O)C(=O)N[C@H]2C(=O)N[C@H]3C(=O)N[C@H](C(=O)N[C@H](C(=O)O)c4cc(O)cc(O)c4-c4cc3ccc4O)[C@H](O)c3ccc(c(Cl)c3)Oc3cc2cc(c3O[C@@H]2O[C@H](CO)[C@@H](O)[C@H](O)[C@H]2O[C@H]2C[C@](C)(N)[C@H](O)[C@H](C)O2)Oc2ccc(cc2Cl)[C@H]1O` [VANCOMYCIN], for which the MIC in assay [1] is 3.13 mg/L (≈ 2.16 µM); with Enterococcus faecalis [2], 6.25 mg/L (≈ 4.31 µM); against Enterococcus faecium [3], 0.78 mg/L (≈ 0.538 µM); in the assay on Staphylococcus aureus [4], 3.13 mg/L (≈ 2.16 µM); in the assay with Escherichia coli, 0.78 mg/L (≈ 0.538 µM); in the assay with Enterococcus faecium [6], greater than 125 mg/L. Further, the MIC is 15.6 mg/L (≈ 10.8 µM) in the assay with Enterococcus faecalis [7]; greater than 125 mg/L in the assay with Enterococcus faecium [8]; greater than 125 mg/L against Enterococcus faecalis [9]; greater than 125 mg/L with Enterococcus faecalis [10]; 3.13 mg/L (≈ 2.16 µM) in the assay on Staphylococcus aureus [11]. The same compound registered an IC50 in assay [5] of 5.2 mg/L (≈ 3.59 µM).
